From the EternaBench riboswitch data

Legend:
MS2 coat protein [1] = assay: apparent Kd, MS2 coat protein; higher = weaker binding; RNA-MaP array; tryptophan 2.4 mM where present
Summary of the method: (§1)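 Designs on Illumina sequencing-chip clusters, transcribed by stalled E. coli RNA polymerase, were exposed to SNAP-549-labelled MS2 coat protein in doubling steps from 0.7 or 1.5 nM up to 3 µM, without and then with constant ligand. The buffer held 100 mM Tris-HCl pH 7.5, 80 mM KCl, 4 mM MgCl2, BSA, DTT, yeast tRNA and Tween-20. Apparent Kd values are medians of filtered per-cluster binding-curve fits to green signal normalised to red-channel RNA signal and control-cluster median Fmax.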

MS2 coat protein [2] = assay: apparent Kd, MS2 coat protein; higher = weaker binding; RNA-MaP array; theophylline 2 mM where present
Summary of the method: as §1

[3] = designed as: OFF switch for tryptophan, no ligand
[4] = ligand present: tryptophan, designed as: OFF switch for tryptophan
[5] = designed as: ON switch for tryptophan, no ligand
[6] = ligand present: tryptophan, designed as: ON switch for tryptophan
[7] = designed as: ON switch for theophylline, no ligand
[8] = ligand present: theophylline, designed as: ON switch for theophylline
[9] = designed as: OFF switch for theophylline, no ligand
[10] = ligand present: theophylline, designed as: OFF switch for theophylline

Sequence: GAUCGAAAUAACGUCUAGGAAAACUAGACGCGAGGACCGGUACGGCCGCCACUCGGGUGGCACAUGAGGAUCACCCAUGUAGAUC
- apparent Kd (MS2 coat protein [1]; [3]): 78.7 nM
- apparent Kd (MS2 coat protein [1]; [4]): 105 nM

Sequence: AUUCAUGGAAACAUGACAUAGGGAUCCGGUCGAGGACCGGUACGGCCGCCACUCGUUUGGAGGCACAUGAGGAUCACCCAUGUUA
- apparent Kd (MS2 coat protein [1]; [5]): 82 nM
- apparent Kd (MS2 coat protein [1]; [6]): 67.5 nM

Sequence: AGAUGAGUCACGGCCGCCACUCACUACAGGUUCACCCUUGGUUAACAUGAGGAUCACCCAUGUGGGAGGACCGGGUGAUGAGCAU
- apparent Kd (MS2 coat protein [1]; [3]): 19.9 nM
- apparent Kd (MS2 coat protein [1]; [4]): 25.1 nM

Sequence: AUGGACGACGAUCUGGGAAAACCAGAUCGACGAGGACCGGUACGGCCGCCACUCGUGUUUAUUUAACAUGAGGAUCACCCAUGUA
- apparent Kd (MS2 coat protein [1]; [5]): 45.9 nM
- apparent Kd (MS2 coat protein [1]; [6]): 17.6 nM

Sequence: GUAGCGACGGCGGCCGCCACUCACAGGUGAGGGUAGACCAACCUUCACAUGAGGAUCACCCAUGUGAGGACCGGGCUGUCGCUAC
- apparent Kd (MS2 coat protein [1]; [3]): 90.9 nM
- apparent Kd (MS2 coat protein [1]; [4]): 146 nM

Sequence: ACAUGAGCAUCAGCCAUGUGUAUGACAUGACGAGGACCGGUACGGCCGCCACUCGACAUGAGGAUCACCCAUGUUGAGGAUCACA
- apparent Kd (MS2 coat protein [1]; [3]): 10.9 nM
- apparent Kd (MS2 coat protein [1]; [4]): 14.7 nM

Sequence: UUAUAAGUACCGGUCCUCAGAUCCUCAUGACGAGGACCGGUACGGCCGCCACUCGAAACAUGAGGAUCACCCAUGUAAUAAUACU
- apparent Kd (MS2 coat protein [1]; [3]): 26.4 nM
- apparent Kd (MS2 coat protein [1]; [4]): 20.2 nM

Sequence: GAUAUAUAGGCGGCCGCCACUGAUUUUCAUAUAUAUAUAACAUGAGGAUCACCCAUGUAGAUAUACAGGACCGGGCCUAUAUAUU
- apparent Kd (MS2 coat protein [1]; [5]): 14.5 nM
- apparent Kd (MS2 coat protein [1]; [6]): 13.4 nM

Sequence: AAUAAUAAGGCGGCCGCCACUACACAUGAGGAUCACCCAUGUCUCGCGGGCUUGCGUUGGGAUUGUAGGACCGGGCCAAUAAUAA
- apparent Kd (MS2 coat protein [1]; [3]): 26.7 nM
- apparent Kd (MS2 coat protein [1]; [4]): 20.3 nM

Sequence: UAAUCCGGUCCUCGAUAGGUGAUCCUCUAACGAGGACCGGUACGGCCGCCACUCGAUAACAUGAGGAUCACCCAUGUAAUAAUAA
- apparent Kd (MS2 coat protein [1]; [3]): 44 nM
- apparent Kd (MS2 coat protein [1]; [4]): 33.8 nM

Sequence: GGGUACAUCGCGGCCGCCACUUAUGUAAAUACAUGAGGAUCACCCAUGUCGAUGGAGACAUCGGAAAGGACCGGGUGAUGUACCG
- apparent Kd (MS2 coat protein [1]; [5]): 198 nM
- apparent Kd (MS2 coat protein [1]; [6]): 47.5 nM

Sequence: AUAACGAGUGGUGGAUAAUCCUCAUGUAAACGAGGACCGGUACGGCCGCCACUCGAUAACAUGAGGAUCACCCAUGUAAUAAUAA
- apparent Kd (MS2 coat protein [1]; [3]): 13.2 nM
- apparent Kd (MS2 coat protein [1]; [4]): 10.3 nM

Sequence: CCUCAUGAACAUGAGGAUCACCCAUGUACACGAGGACCGGUACGGCCGCCACUCGAAUAAGCUAAAUAUAAAUAAUAAUAAUAGC
- apparent Kd (MS2 coat protein [1]; [3]): 16.9 nM
- apparent Kd (MS2 coat protein [1]; [4]): 37.6 nM

Sequence: UGUACCAUGUCGGCCGCCACUCAUGAUAAACAUGAGGAUCACCCAUGUGGCGUCAAAGACGCUAUGAGGACCGGGACAUGGUACU
- apparent Kd (MS2 coat protein [1]; [5]): 13.2 nM
- apparent Kd (MS2 coat protein [1]; [6]): 10.6 nM

Sequence: GGUUACUCUACGGCCGCCACUGUUAAAUAAUAAACCUGUACAUAAACAUGAGGAUCACCCAUGUACAGGACCGGGUAGUGUAACC
- apparent Kd (MS2 coat protein [1]; [5]): 32.1 nM
- apparent Kd (MS2 coat protein [1]; [6]): 16.1 nM

Sequence: AUUCAUGGAAACAUGACAUAGGGAUCUAUCCGAGGACCGGUACGGCCGCCACUCGCGUGGAGGCACAUGAGGAUCACCCAUGUUA
- apparent Kd (MS2 coat protein [1]; [5]): 278 nM
- apparent Kd (MS2 coat protein [1]; [6]): 432 nM

Sequence: GGAUGCGGCACGGCCGCCACUGCGGUGGUGUGACAUGAGGAUCACCCAUGUUGUCAUGCGGCCCUUAGGACCGGGUGGCGUGUCC
- apparent Kd (MS2 coat protein [1]; [3]): 46.4 nM
- apparent Kd (MS2 coat protein [1]; [4]): 47 nM

Sequence: UGUCAGCGAAAGUUGACAUGUCUUACCGGUCGAGGACCGGUACGGCCGCCACUCGAUCUCUCGCACAUGAGGAUCACCCAUGUCG
- apparent Kd (MS2 coat protein [1]; [5]): 12.7 nM
- apparent Kd (MS2 coat protein [1]; [6]): 11.2 nM

Sequence: ACACCAUACAUGAGGAUCACCCAUGUUACACGAGGACCGGUACGGCCGCCACUCGAAUUCAGGAAACCUCGGAUAAUAUUGUGAA
- apparent Kd (MS2 coat protein [1]; [5]): 25.9 nM
- apparent Kd (MS2 coat protein [1]; [6]): 33.2 nM

Sequence: CUAAAUAUAUCGGCCGCCACUUACUCAUGAGGUAACAACAUGAGGAUCACCCAUGUUUGAGGAUCAAGGACCGGGAUAUAUUUAG
- apparent Kd (MS2 coat protein [1]; [5]): 27.8 nM
- apparent Kd (MS2 coat protein [1]; [6]): 19 nM

Sequence: UGUUUGGUGCGCGAGUGUUGGAUGAUUGAUACCAGUGAAGAAGAGCGCCCUUGGCAGCGAAUCCUAACAUGAGGAUCACCCAUGU
- apparent Kd (MS2 coat protein [2]; [7]): 50.8 nM
- apparent Kd (MS2 coat protein [2]; [8]): 67.6 nM

Sequence: AGUACUCGAACGGAUACCAGCCGGACAUGAGGAUCACCCAUGUCCUACCAUGUUUCGGUUGGCCCUUGGCAGCCGUUCGUGUACA
- apparent Kd (MS2 coat protein [2]; [7]): 425 nM
- apparent Kd (MS2 coat protein [2]; [8]): 30.4 nM

Sequence: AUCGUACCUGAUGAUACCAGCAUGUGAUCGUAACAUGAGGAUCACCCAUGUAAUCAGUGAUGCCCUUGGCAGCAUGAUCGGUACA
- apparent Kd (MS2 coat protein [2]; [7]): 97.7 nM
- apparent Kd (MS2 coat protein [2]; [8]): 20.5 nM

Sequence: ACGAACGAUAGUGAUACCAGACGUACAUGAGGAUCACCCAUGUUGUAAACAUGGUUAAUAGUCCCUUGGCAGCACGAUAAGUUCG
- apparent Kd (MS2 coat protein [2]; [9]): 575 nM
- apparent Kd (MS2 coat protein [2]; [10]): 499 nM

Sequence: AGACAUGAGGAUCACCCAUGUAGUACGGAUACCAGAUCCAGAUGCGUCCCUUGGCAGCUGUAGUACAGCGUUACAUCGCUCGUAG
- apparent Kd (MS2 coat protein [2]; [9]): 20.8 nM
- apparent Kd (MS2 coat protein [2]; [10]): 32.1 nM

Sequence: UUACAUGAGGAUCACCCAUGUCAUAACGAUACCAGAUAGUUAAUGAUCCCUUGGCAGCGUAAUACCUAGACAUUUAAGUCAUAGG
- apparent Kd (MS2 coat protein [2]; [7]): 56.2 nM
- apparent Kd (MS2 coat protein [2]; [8]): 19.6 nM

Sequence: UACAUGAGGAUCACCCAUGUAUGAAUAGAUACCAGCGAAAAUAAGCGCCCUUGGCAGCUAGUGAAUAAAGGGUGGGUAAAAUAAU
- apparent Kd (MS2 coat protein [2]; [9]): 9.18 nM
- apparent Kd (MS2 coat protein [2]; [10]): 19.9 nM

Sequence: UGUAAAAUAACAGAUACCAGCGUGUUAUAAAACAUGAGGAUCACCCAUGUAGUGAUCAAGCGCCCUUGGCAGCUGGUAUUUUAUG
- apparent Kd (MS2 coat protein [2]; [7]): 160 nM
- apparent Kd (MS2 coat protein [2]; [8]): 129 nM

Sequence: AACAUGAGGAUCACCCAUGUCAUGUUGGAUACCAGCCAAUAAUAAGGCCCUUGGCAGCUAUAGAUCGAUGAUCCAUGAGGAUCAC
- apparent Kd (MS2 coat protein [2]; [9]): 34.5 nM
- apparent Kd (MS2 coat protein [2]; [10]): 25.3 nM

Sequence: AAUAAGUACUUUGAUACCAGCCUGCCAUCAUGCUAAUUUACAUGAGGAUCACCCAUGUUAGGCCCUUGGCAGCAAAGUGCAAUAA
- apparent Kd (MS2 coat protein [2]; [9]): 12.5 nM
- apparent Kd (MS2 coat protein [2]; [10]): 25.6 nM

Sequence: AUUGGGUUAUCAGAUACCAGACUAUUCUAGACAUGAGGAUCACCCAUGUAUUGGGUUUUCGUCCCUUGGCAGCUGUUAAGUUUAA
- apparent Kd (MS2 coat protein [2]; [7]): 167 nM
- apparent Kd (MS2 coat protein [2]; [8]): 113 nM

Sequence: AUCGUACCUGGUGAUACCAGCAAUUGCUCGUGACAUGAGGAUCACCCAUGUGACCAGUGAUGCCCUUGGCAGCAUGGUCGGUGCA
- apparent Kd (MS2 coat protein [2]; [7]): 68.7 nM
- apparent Kd (MS2 coat protein [2]; [8]): 27.2 nM

Sequence: UUACGAGGCUAUCCACUUUGAUUUUGUGAUACCAGAAUAAUUUUAUUCCCUUGGCAGCAUGACAUGAGGAUCACCCAUGUGUCUU
- apparent Kd (MS2 coat protein [2]; [7]): 38 nM
- apparent Kd (MS2 coat protein [2]; [8]): 61.7 nM

Sequence: UAUUUUGGGCGCGAGCCCGGGAUAAUUGAUACCAGUGAAGAAGAGCGCCCUUGGCAGCGAAUCCUAACAUGAGGAUCACCCAUGU
- apparent Kd (MS2 coat protein [2]; [7]): 47.5 nM
- apparent Kd (MS2 coat protein [2]; [8]): 60 nM

Sequence: CAAACAUGAGGAUCACCCAUGUAAUCAGAUACCAGUGACGAAAGUCACCCUUGGCAGCUGAGUACAUUAGUUCUAAGGUGUUUGA
- apparent Kd (MS2 coat protein [2]; [9]): 44.6 nM
- apparent Kd (MS2 coat protein [2]; [10]): 50.2 nM
